# Measurements as given in article PMC12339990 (Scientific Reports, 2025).
# “Also recorded” adds a separate entry of the source.
# T1: recombinant FLP (rFLP) (Mesocricetus auratus, UniProt Q99MG7)
# T1 sequence (Q99MG7 17-172): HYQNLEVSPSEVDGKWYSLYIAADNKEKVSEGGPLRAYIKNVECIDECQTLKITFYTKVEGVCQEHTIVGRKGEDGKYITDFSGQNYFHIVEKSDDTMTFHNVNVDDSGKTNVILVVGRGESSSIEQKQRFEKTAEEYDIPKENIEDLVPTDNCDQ
# T2: recombinant MSP (rMSP) (Mesocricetus auratus, UniProt Q9QXU1)
# T2 sequence (Q9QXU1 16-172): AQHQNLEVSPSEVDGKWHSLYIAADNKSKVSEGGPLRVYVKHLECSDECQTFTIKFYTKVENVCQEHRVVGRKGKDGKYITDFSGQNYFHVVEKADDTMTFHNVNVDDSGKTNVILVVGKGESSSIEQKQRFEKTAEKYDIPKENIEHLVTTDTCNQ
# T3: rMSP (Mesocricetus auratus, UniProt Q9QXU1)
# T3 sequence (Q9QXU1 16-172): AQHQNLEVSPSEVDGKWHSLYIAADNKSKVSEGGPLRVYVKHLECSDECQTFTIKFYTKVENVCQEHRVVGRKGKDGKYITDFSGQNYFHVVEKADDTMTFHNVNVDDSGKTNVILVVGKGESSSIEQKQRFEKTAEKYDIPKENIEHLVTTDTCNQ
# T4: nMSP (mixture of three natural MSP forms) (Mesocricetus auratus, UniProt Q9QXU1)
# T4 sequence (Q9QXU1 16-172): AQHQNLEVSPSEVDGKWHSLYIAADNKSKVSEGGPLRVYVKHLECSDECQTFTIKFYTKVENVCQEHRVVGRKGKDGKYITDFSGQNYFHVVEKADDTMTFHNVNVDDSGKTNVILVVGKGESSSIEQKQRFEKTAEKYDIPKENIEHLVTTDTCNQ
# T5: rFLP (Mesocricetus auratus, UniProt Q99MG7)
# T5 sequence (Q99MG7 17-172): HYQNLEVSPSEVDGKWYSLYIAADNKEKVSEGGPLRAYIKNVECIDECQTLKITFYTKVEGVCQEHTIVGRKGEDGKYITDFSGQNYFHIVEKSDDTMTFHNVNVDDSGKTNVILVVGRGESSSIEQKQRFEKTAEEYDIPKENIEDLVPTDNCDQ
# T6: 24 kDa MSP (Mesocricetus auratus, UniProt Q9QXU1)
# T6 sequence (Q9QXU1 16-172): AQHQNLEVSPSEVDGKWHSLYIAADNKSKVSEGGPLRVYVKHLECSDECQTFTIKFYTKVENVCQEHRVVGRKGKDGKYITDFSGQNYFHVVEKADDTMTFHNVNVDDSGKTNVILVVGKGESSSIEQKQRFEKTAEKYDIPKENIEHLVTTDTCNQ
# T7: 30 kDa MSP (Mesocricetus auratus, UniProt Q9QXU1)
# T7 sequence (Q9QXU1 16-172): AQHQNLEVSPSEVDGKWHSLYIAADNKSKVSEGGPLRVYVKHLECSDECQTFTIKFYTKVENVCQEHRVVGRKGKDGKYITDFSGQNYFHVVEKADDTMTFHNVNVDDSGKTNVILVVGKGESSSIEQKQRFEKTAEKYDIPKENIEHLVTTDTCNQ
# Key:
# Set-up in all cases: species or system Syrian hamsters (Mesocricetus auratus)
# recombinant FLP (rFLP) = molecular target: T1, recombinant FLP (rFLP); test: Fluorescence ligand binding / competitive displacement of probe 1-NPN from rFLP; settings: for binding / competitor activity with rFLP in fluorescent-probe assay (in words): probe 1-NPN
# In short: (§1)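 rFLP was expressed in E. coli BL21(DE3) with 1 mM IPTG and purified by Ni-NTA and Sephadex G-75. Assays used 2 µM protein in 20 mM Tris-HCl pH 7.4 at 25 °C, excitation 295 nm, emission read at 425 nm. For Kd, 1-NPN (1 mM methanol stock) was titrated and fitted against free probe, assuming 1:1 binding and fully active protein. Competitors (0.25–40 µM) displaced 2 µM probe. IC50 was taken at half-maximal fluorescence; Ki = IC50/(1+[L]/Kd).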
# recombinant MSP (rMSP) = molecular target: T2, recombinant MSP (rMSP); test: Fluorescence ligand binding / competitive displacement of probe 1-AMA from rMSP; settings: for binding / competitor activity with rMSP in fluorescent-probe assay (in words): probe 1-AMA
# In short: as §1, with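 “rMSP” for “rFLP”, “485” for “425”, “1-AMA” for “1-NPN”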
# rMSP = molecular target: T3, rMSP; test: IBMP binding detected by GC-MS of protein peak after gel-filtration; settings: ~7.2 mM IBMP, ~200 µM protein, 25 °C 1 h, Sephadex-G-25, DCM extract
# In short: (§2)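 The protein–IBMP mix was incubated on a rotary shaker, with chymotrypsin as negative control. After G-25 elution, fractions of the first OD280 peak were mixed with dichloromethane, vortexed and held overnight at −20 °C. The lower organic phase was analyzed by GC-MS: 2 µl splitless, helium 1 ml/min, oven 50→300 °C stepwise, 70 eV ionization, total ion current mode.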
# [1] = molecular target: T4, nMSP (mixture of three natural MSP forms); test: as above; settings: ~7.2 mM IBMP, ~200 µM protein, 25 °C 1 h, Sephadex-G-25, DCM extract
# In short: as §2
# rFLP = molecular target: T5, rFLP; test: as above; settings: ~7.2 mM IBMP, ~200 µM protein, 25 °C 1 h, Sephadex-G-25, DCM extract
# In short: as §2
# 24 kDa MSP = molecular target: T6, 24 kDa MSP; test: Lectin binding
# In short: (§3)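 Natural MSP, a mixture of three forms purified from adult male submandibular gland, was tested with a digoxigenin-labelled lectin kit (GNA, SNA, MAA, DSA, PNA). It was also passed through Con A, WGA and jacalin affinity columns. Unbound fractions and fractions eluted with lectin-specific sugars were checked for MSP forms by SDS-PAGE.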
# 30 kDa MSP = molecular target: T7, 30 kDa MSP; test: Lectin binding
# In short: as §3
molecule,measurement,setting,value
"c1ccc(Nc2cccc3ccccc23)cc1 [1-NPN, N-phenyl-1-naphthylamine]",Kd,recombinant FLP (rFLP),~1380 nM
same,binding / competitor activity with rFLP in fluorescent-probe assay (in words),recombinant FLP (rFLP),strong affinity
"COc1nccnc1CC(C)C [IBMP, 2-isobutyl-3-methoxypyrazine]",binding / competitor activity with rMSP in fluorescent-probe assay (in words),recombinant MSP (rMSP),high affinity
same,binding / competitor activity with rFLP in fluorescent-probe assay (in words),recombinant FLP (rFLP),high affinity
same,IBMP found by GC-MS in protein peak fraction (binding to rMSP),rMSP,specific binding; also recorded: retain and specifically carry (i.e. bind) detectable levels
same,IBMP found by GC-MS in protein peak fraction (binding to nMSP),[1],specific binding; also recorded: retain and specifically carry (i.e. bind) detectable levels
same,IBMP found by GC-MS in protein peak fraction (binding to rFLP),rFLP,specific binding; also recorded: retain and specifically carry (i.e. bind) detectable levels
"O=C(O)c1cccc(O)c1O [2,3-dihydroxybenzoic acid]",binding / competitor activity with rMSP in fluorescent-probe assay (in words),recombinant MSP (rMSP),no competitor activity
same,binding / competitor activity with rFLP in fluorescent-probe assay (in words),recombinant FLP (rFLP),no competitor activity
C=CC(O)CCCCC (centres unmarked) [1-octen-3-ol],binding / competitor activity with rMSP in fluorescent-probe assay (in words),recombinant MSP (rMSP),no competitor activity
same,binding / competitor activity with rFLP in fluorescent-probe assay (in words),recombinant FLP (rFLP),no competitor activity
CCCCCCCCCCCCCCCCO [hexadecanol],binding / competitor activity with rMSP in fluorescent-probe assay (in words),recombinant MSP (rMSP),no competitor activity
same,binding / competitor activity with rFLP in fluorescent-probe assay (in words),recombinant FLP (rFLP),no competitor activity
CCCCCCCCCCCCCC(=O)O [myristic],binding / competitor activity with rMSP in fluorescent-probe assay (in words),recombinant MSP (rMSP),no competitor activity
same,binding / competitor activity with rFLP in fluorescent-probe assay (in words),recombinant FLP (rFLP),no competitor activity
"Nc1cccc2cc3ccccc3cc12 [1-AMA, 1-aminoanthracene]",Kd,recombinant MSP (rMSP),~1860 nM
same,binding / competitor activity with rMSP in fluorescent-probe assay (in words),recombinant MSP (rMSP),strong affinity
CC(=O)[C@H]1CC[C@H]2[C@@H]3CCC4=CC(=O)CC[C@]4(C)[C@H]3CC[C@]12C [progesterone],binding / competitor activity with rMSP in fluorescent-probe assay (in words),recombinant MSP (rMSP),extremely weak competitors
same,binding / competitor activity with rFLP in fluorescent-probe assay (in words),recombinant FLP (rFLP),extremely weak competitors
CCCCCCCCCCCCCCCCCC(=O)O [stearic],binding / competitor activity with rMSP in fluorescent-probe assay (in words),recombinant MSP (rMSP),no competitor activity
same,binding / competitor activity with rFLP in fluorescent-probe assay (in words),recombinant FLP (rFLP),no competitor activity
C[C@]12CC[C@H]3[C@@H](CCC4=CC(=O)CC[C@@]43C)[C@@H]1CC[C@@H]2O [testosterone],binding / competitor activity with rMSP in fluorescent-probe assay (in words),recombinant MSP (rMSP),extremely weak competitors
same,binding / competitor activity with rFLP in fluorescent-probe assay (in words),recombinant FLP (rFLP),extremely weak competitors
"O=C(O)c1cc(O)ccc1O [2,5-dihrodoxy benzoic acid]",binding / competitor activity with rMSP in fluorescent-probe assay (in words),recombinant MSP (rMSP),no competitor activity
same,binding / competitor activity with rFLP in fluorescent-probe assay (in words),recombinant FLP (rFLP),no competitor activity
CCCCCCCCCCCCCCCC(=O)O [palmitic],binding / competitor activity with rMSP in fluorescent-probe assay (in words),recombinant MSP (rMSP),no competitor activity
same,binding / competitor activity with rFLP in fluorescent-probe assay (in words),recombinant FLP (rFLP),no competitor activity
C[C@]12CC[C@@H]3c4ccc(O)cc4CC[C@H]3[C@@H]1CC[C@@H]2O [17β-estradiol],binding / competitor activity with rMSP in fluorescent-probe assay (in words),recombinant MSP (rMSP),extremely weak competitors
same,binding / competitor activity with rFLP in fluorescent-probe assay (in words),recombinant FLP (rFLP),extremely weak competitors
CC(=O)N(O)CCCCCNC(=O)CCC(=O)N(O)CCCCCNC(=O)CCC(=O)N(O)CCCCCN [deferoxamine],binding / competitor activity with rMSP in fluorescent-probe assay (in words),recombinant MSP (rMSP),no competitor activity
same,binding / competitor activity with rFLP in fluorescent-probe assay (in words),recombinant FLP (rFLP),no competitor activity
CCCCCCCC/C=C\CCCCCCCC(=O)O [oleic],binding / competitor activity with rMSP in fluorescent-probe assay (in words),recombinant MSP (rMSP),no competitor activity
same,binding / competitor activity with rFLP in fluorescent-probe assay (in words),recombinant FLP (rFLP),no competitor activity
"PNA: Peanut agglutinin, digoxigenin labeled (protein, UniProt P02872 24-273, looked up, digoxigenin label) Galactose-binding lectin: AETVSFNFNSFSEGNPAINFQGDVTVLSNGNIQLTNLNKVNSVGRVLYAMPVRIWSSATGNVASFLTSFSFEMKDIKDYDPADGIIFFIAPEDTQIPAGSIGGGTLGVSDTKGAGHFVGVEFDTYSNSEYNDPPTDHVGIDVNSVDSVKTVPWNSVSGAVVKVTVIYDSSTKTLSVAVTNDNGDITTIAQVVDLKAKLPERVKFGFSASGSLGGRQIHLIRSWSFTSTLITTTRRSIDNNEKKIMNMASA",Binding of lectin to 24 kDa MSP (in words),24 kDa MSP,lack of binding
same,Binding of lectin to 30 kDa MSP (in words),30 kDa MSP,lack of binding
